Source: ChEMBL document CHEMBL1122131, “1,1,2-triphenylbut-1-enes: relationship between structure, estradiol receptor affinity, and mammary tumor inhibiting properties” (1982)

Assays:
Mus musculus [1] = assay: Anti-neoplastic effect in estrogen and progesterone receptor positive hormone-dependent postmenopausal human mammary carcinoma bearing mice at 2.2 mg/kg/day; type: functional
Method in brief: (§1)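 Human ER- and PR-positive, hormone-dependent postmenopausal mammary carcinoma, serially transplanted in NMRI nu/nu mice (castrated females or males, about 25 g, 6–7 weeks old, 10–12 per group). Drug given sc in olive oil 6 times/week; controls received vehicle for 4–6 weeks. Two tumor diameters measured weekly. Size is relative to treatment start (=1), averaged after 4 weeks. Compared with controls at α ≤ 0.05.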

[2] = biological target: Estrogen receptor (Bos taurus) (UniProt Q9XSB5+P49884); assay: Binding affinity against Estrogen receptor in calf-uterine cytosol relative to 17-beta-estradiol using [3H]estradiol.; type: protein assay
Method in brief: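 Calf uterine cytosol was incubated with [3H]estradiol and six concentrations of unlabeled competitor at 4 °C for 16 h. Incubation was stopped with dextran-coated charcoal; after centrifugation, supernatant radioactivity was counted. The concentrations of estradiol and of test compound giving 50% displacement were read from a semilog plot. Relative binding affinity = [E2]/[I] × 100.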

Mus musculus [3] = assay: Anti-neoplastic effect in estrogen and progesterone receptor positive hormone-dependent postmenopausal human mammary carcinoma bearing mice at 2.5 mg/kg/day; type: functional; method in brief: as §1
Mus musculus [4] = assay: Anti-neoplastic effect in estrogen and progesterone receptor positive hormone-dependent postmenopausal human mammary carcinoma bearing mice at 3 mg/kg/day; type: functional; method in brief: as §1
Mus musculus [5] = assay: Anti-neoplastic effect in estrogen and progesterone receptor positive hormone-dependent postmenopausal human mammary carcinoma bearing mice at 3.4 mg/kg/day; type: functional; method in brief: as §1
Rattus norvegicus [6] = assay: Percent partial remission in DMBA-induced hormone-dependent mammary carcinoma bearing rats at 6.83 mg/kg/day; type: functional
Method in brief: (§2)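 Female Sprague-Dawley rats received one 20 mg DMBA dose by gastric intubation at age 50 days. About 4 weeks later, rats with at least one tumor over 140 mm² were grouped in tens. Drug given sc in olive oil 6 times/week. Read-outs were tumors classed as complete remission, partial remission, no change or progression, plus % change in tumor area and in body weight.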

Rattus norvegicus [7] = assay: Percent complete remission in DMBA-induced hormone-dependent mammary carcinoma bearing rats at 6.83 mg/kg/day; type: functional; method in brief: as §2
Rattus norvegicus [8] = assay: Percent partial remission in DMBA-induced hormone-dependent mammary carcinoma bearing rats at 1.71 mg/kg/day; type: functional; method in brief: as §2
Rattus norvegicus [9] = assay: Percent unchanged tumor size in DMBA-induced hormone-dependent mammary carcinoma bearing rats at 0.85 mg/kg/day; type: functional; method in brief: as §2
Rattus norvegicus [10] = assay: Percent tumor progression in DMBA-induced hormone-dependent mammary carcinoma bearing rats at 6.83 mg/kg/day; type: functional; method in brief: as §2
Rattus norvegicus [11] = assay: Percent change in tumor area in DMBA-induced hormone-dependent mammary carcinoma bearing rats at 1.71 mg/kg/day; type: functional; method in brief: as §2
Rattus norvegicus [12] = assay: Percent complete remission in DMBA-induced hormone-dependent mammary carcinoma bearing rats at 0.85 mg/kg/day; type: functional; method in brief: as §2
Rattus norvegicus [13] = assay: Percent change in tumor area in DMBA-induced hormone-dependent mammary carcinoma bearing rats at 0.85 mg/kg/day; type: functional; method in brief: as §2
Rattus norvegicus [14] = assay: Percent unchanged tumor size in DMBA-induced hormone-dependent mammary carcinoma bearing rats at 6.83 mg/kg/day; type: functional; method in brief: as §2
Rattus norvegicus [15] = assay: Percent complete remission in DMBA-induced hormone-dependent mammary carcinoma bearing rats at 1.71 mg/kg/day; type: functional; method in brief: as §2
Rattus norvegicus [16] = assay: Percent change in body weight in DMBA-induced hormone-dependent mammary carcinoma bearing rats at 1.71 mg/kg/day; type: functional; method in brief: as §2
Rattus norvegicus [17] = assay: Percent partial remission in DMBA-induced hormone-dependent mammary carcinoma bearing rats at 0.85 mg/kg/day; type: functional; method in brief: as §2
Rattus norvegicus [18] = assay: Percent tumor progression in DMBA-induced hormone-dependent mammary carcinoma bearing rats at 1.71 mg/kg/day; type: functional; method in brief: as §2
Rattus norvegicus [19] = assay: Percent change in body weight in DMBA-induced hormone-dependent mammary carcinoma bearing rats at 0.85 mg/kg/day; type: functional; method in brief: as §2
Rattus norvegicus [20] = assay: Percent change in tumor area in DMBA-induced hormone-dependent mammary carcinoma bearing rats at 6.83 mg/kg/day; type: functional; method in brief: as §2
Rattus norvegicus [21] = assay: Percent unchanged tumor size in DMBA-induced hormone-dependent mammary carcinoma bearing rats at 1.71 mg/kg/day; type: functional; method in brief: as §2
Rattus norvegicus [22] = assay: Percent change in body weight in DMBA-induced hormone-dependent mammary carcinoma bearing rats at 6.83 mg/kg/day; type: functional; method in brief: as §2
Rattus norvegicus [23] = assay: Percent tumor progression in DMBA-induced hormone-dependent mammary carcinoma bearing rats at 0.85 mg/kg/day; type: functional; method in brief: as §2

Row | Structure (SMILES) | RBA [2] | Tumor size (Mus musculus [3]) | Tumor size (Mus musculus [4]) | other results
1 | CCC(=C(c1ccccc1)c1ccccc1)c1ccccc1 | 0.8% |  |  | Tumor size (Mus musculus [1]): 1.61
2 | CC/C(=C(\c1ccccc1)c1cccc(OC(C)=O)c1)c1ccccc1 | 0.3% | 2.41 |  | 
3 | CCC(=C(c1ccccc1)c1ccccc1)c1cccc(OC(C)=O)c1 | 1.5% | 1.04 |  | 
4 | CC/C(=C(/c1ccccc1)c1ccc(OC(C)=O)cc1)c1ccc(OC(C)=O)cc1 | 5.9% |  | 0.83 | 
5 | CC/C(=C(/c1ccccc1)c1ccc(OC(C)=O)cc1)c1ccccc1 | 5.7% | 1.24 |  | 
6 | CC/C(=C(/c1ccccc1)c1cccc(OC(C)=O)c1)c1ccccc1 | 0.7% | 2.12 |  | 
7 | CC/C(=C(\c1ccccc1)c1ccc(OC(C)=O)cc1)c1ccc(OC(C)=O)cc1 | 1% |  | 1.39 | 
8 | CC/C(=C(/c1ccc(OC(C)=O)cc1)c1cccc(OC(C)=O)c1)c1cccc(OC(C)=O)c1 | 1.8% |  |  | Tumor size (Mus musculus [5]): 2.44
9 | CC/C(=C(\c1ccc(OC(C)=O)cc1)c1cccc(OC(C)=O)c1)c1cccc(OC(C)=O)c1 | 2.7% |  |  | Tumor size (Mus musculus [5]): 1.69
10 | CC/C(=C(\c1ccccc1)c1ccc(OC(C)=O)cc1)c1ccccc1 | 2% | 1.3 |  | 
11 | CCC(=C(c1ccc(OC(C)=O)cc1)c1ccc(OC(C)=O)cc1)c1ccccc1 | 6.8% |  | 0.81 | 
12 | CCC(=C(c1ccccc1)c1ccccc1)c1ccc(OC(C)=O)cc1 | 3.8% | 1.12 |  | 
13 | CCC(=C(c1ccc(OC(C)=O)cc1)c1ccc(OC(C)=O)cc1)c1ccc(OC(C)=O)cc1 | 4.2% |  |  | Tumor size (Mus musculus [5]): 1.52
14 | CCC(=C(c1cccc(OC(C)=O)c1)c1cccc(OC(C)=O)c1)c1ccccc1 | 1.2% |  | 2.4 | 
15 | CC/C(=C(/c1ccccc1)c1cccc(OC(C)=O)c1)c1cccc(OC(C)=O)c1 | 1.1% |  | 1.35 | 
16 | CCC(=C(c1cccc(OC(C)=O)c1)c1cccc(OC(C)=O)c1)c1cccc(OC(C)=O)c1 | 1.5% |  |  | Tumors (Rattus norvegicus [6]): 30%; Change (Rattus norvegicus [7]): 5%; Tumors (Rattus norvegicus [8]): 16%; Tumors (Rattus norvegicus [9]): 44%; Tumors (Rattus norvegicus [10]): 35%; Change (Rattus norvegicus [11]): 78%; Tumors (Rattus norvegicus [12]): 2%; Change (Rattus norvegicus [13]): 102%; Tumor size (Mus musculus [5]): 2.12; Tumors (Rattus norvegicus [14]): 30%; Change (Rattus norvegicus [15]): 3%; Change (Rattus norvegicus [16]): 3.2%; Tumors (Rattus norvegicus [17]): 14%; Tumors (Rattus norvegicus [18]): 44%; Change (Rattus norvegicus [19]): 5.2%; Change (Rattus norvegicus [20]): 54%; Tumors (Rattus norvegicus [21]): 37%; Change (Rattus norvegicus [22]): 3.6%; Tumors (Rattus norvegicus [23]): 40%
17 | CC/C(=C(\c1ccc(OC(C)=O)cc1)c1cccc(OC(C)=O)c1)c1ccc(OC(C)=O)cc1 | 3% |  |  | Tumor size (Mus musculus [5]): 2.04
18 | CC/C(=C(\c1ccccc1)c1cccc(OC(C)=O)c1)c1cccc(OC(C)=O)c1 | 0.2% |  | 2.36 | 
